# According to ChEMBL document CHEMBL4321819, “Simple Structural Modifications Converting a Bona fide MDM2 PROTAC Degrader into a Molecular Glue Molecule: A Cautionary Tale in the Design of PROTAC Degraders” (J Med Chem, 2019):
# Activity calls are given as the source filed them. The rule behind the calls is not given here.
# Experiments:
# [1] = Antiproliferative activity against human RS4:11/IRMI-2 cells harboring p53 hotspot mutation Y236H/R249G assessed as cell growth inhibition after 4 days by WST-8 assay; assay type: functional, cell-based; settings: RS4-11, 96 h
# Procedure, shortened: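 Leukemia cells seeded at 10000–20000 cells/well, breast cancer lines at 5000–10000 cells/well. Serially diluted compound added, then 4 days at 37 °C, 5% CO2. Growth read with WST-8 reagent after at least 1 h, absorbance at 450 nm. RS4;11, MOLM-13 and breast lines were grown in RPMI 1640; MV-4-11 and HL-60 in IMDM; all with 10% FBS. Mean ± SE, at least three independent experiments.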
# MDA-MB-231 [2] = assay: Antiproliferative activity against human MDA-MB-231 cells harboring mutant p53 assessed as cell growth inhibition without interaction with cereblon after 4 days by WST-8 assay; assay type: functional, cell-based; settings: MDA-MB-231, 96 h
# [3] = molecular target: T1, Eukaryotic peptide chain release factor GTP-binding subunit ERF3A (Homo sapiens, UniProt P15170); assay: Induction of GSPT1 degradation in human MDA-MB-468 cells transfected with CRBN siRNA LQ-021086-11-0002 assessed as decrease in GSPT1 protein level at 0.1 uM after 2 to 24 hrs by Western blot analysis; assay type: cell-based
# Procedure, shortened: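 MDA-MB-231 or MDA-MB-468 cells transfected 2 days with CRBN siRNA (Lipofectamine RNAiMAX; non-targeting siRNA as control), then exposed to 0.1 μM for 2 h or 24 h. Cell culture was RPMI 1640 with 10% FBS at 37 °C, 5% CO2. GSPT1 and cereblon protein were probed by Western blot.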
# MDA-MB-231 [4] = assay: Antiproliferative activity against human MDA-MB-231 cells transfected with MDM2 siRNA assessed as cell growth inhibition after 4 days by WST-8 assay; assay type: functional, cell-based; settings: MDA-MB-231, 96 h
# Procedure, shortened: (§1)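 MDA-MB-231 or MDA-MB-468 cells transfected for 2 days using Lipofectamine RNAiMAX with MDM2 siRNA, one of two CRBN siRNAs, or non-targeting control siRNA. Compound then added and growth read by WST-8 at 450 nm.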
# [5] = molecular target: GSPT1/E3 ubiquitin-protein ligase Mdm2 (Homo sapiens) (UniProt Q00987+P15170); assay: Binding affinity to GSPT1/MDM2 in human MDA-MB-231 cells assessed as GSPT1 degradation at 0.1 to 1 uM after 2 hrs by Western blot analysis; assay type: cell-based
# [6] = molecular target: Cellular tumor antigen p53 (Homo sapiens) (UniProt P04637); assay: Activation of p53 in human RS4:11 cells assessed as increase in BAX mRNA expression at 3 nM after 1 to 2 hrs by qRT-PCR analysis; assay type: cell-based
# Procedure, shortened: (§2)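 RS4;11 cells (RPMI 1640, 10% FBS, 37 °C, 5% CO2) treated with 3 nM or 10 nM compound; total RNA extracted and mRNA of p53 targets MDM2, CDKN1A, PUMA and BAX quantified by qRT-PCR. Mean ± standard error from at least three independent experiments.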
# [7] = molecular target: Protein cereblon/Eukaryotic peptide chain release factor GTP-binding subunit ERF3A/DNA damage-binding protein 1/Cullin-4A (Homo sapiens) (UniProt Q96SW2+Q16531+Q13619+P15170); assay: Protac activity at GSPT1/CUL4/DDB1/CRBN in human RS4:11 cells expressing wild type p53 assessed as decrease in GSPT1 protein level measured upto 24 hrs by Western blot analysis; assay type: cell-based
# Procedure, shortened: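 RS4;11 (wild-type p53) or RS4;11/IRMI-2 (MDM2 inhibitor-resistant derivative, mutant p53) cells kept in RPMI 1640 with 10% FBS at 37 °C, 5% CO₂. 2×10^6 cells/well treated at the indicated concentrations and times, then lysed in ice-cold lysis buffer with protease inhibitor. GSPT1 detected by Western blot with a specific antibody.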
# [8] = molecular target: T1, Eukaryotic peptide chain release factor GTP-binding subunit ERF3A; assay: Induction of GSPT1 degradation in human MDA-MB-231 cells transfected with CRBN siRNA LQ-021086-10-0002 assessed as decrease in GSPT1 protein level at 0.1 uM after 2 to 24 hrs by Western blot analysis; assay type: cell-based
# Procedure, shortened: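 MDA-MB-231 cells transfected with CRBN or non-targeting siRNA, then exposed to 0.1 μM compound for 2 h or 24 h. Lysed in ice-cold lysis buffer with protease inhibitor; GSPT1 and cereblon probed by Western blot.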
# MDA-MB-231 [9] = assay: Antiproliferative activity against human MDA-MB-231 cells transfected with CRBN siRNA LQ-021086-11-0002 assessed as cell growth inhibition after 4 days by WST-8 assay; assay type: functional, cell-based; settings: MDA-MB-231, 96 h; procedure, shortened: as §1
# [10] = molecular target: E3 ubiquitin-protein ligase Mdm2 (Homo sapiens, UniProt Q00987); assay: Induction of MDM2 degradation in human RS4:11 cells assessed as upregulation of p53 at 1 to 30 nM after 1 hr by Western blot analysis; assay type: cell-based
# Procedure, shortened: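 Western blots of MDM2 and p53 protein were run on RS4;11 cells (wild-type p53) in RPMI 1640 with 10% FBS. 2×10^6 cells/well were treated at the indicated concentrations for 1 h or 2 h. Lysis was in ice-cold buffer with protease inhibitor, followed by probing with specific antibodies.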
# [11] = molecular target: Cellular tumor antigen p53 (Homo sapiens) (UniProt P04637); assay: Activation of p53 in human RS4:11 cells assessed as increase in MDM2 mRNA expression at 3 nM after 1 to 2 hrs by qRT-PCR analysis; assay type: cell-based; procedure, shortened: as §2
# MDA-MB-468 = assay: Antiproliferative activity against human MDA-MB-468 cells transfected with CRBN siRNA LQ-021086-11-0002 assessed as cell growth inhibition after 4 days by WST-8 assay; assay type: functional, cell-based; settings: MDA-MB-468, 96 h; procedure, shortened: as §1
# T1 sequence (P15170 whole entry): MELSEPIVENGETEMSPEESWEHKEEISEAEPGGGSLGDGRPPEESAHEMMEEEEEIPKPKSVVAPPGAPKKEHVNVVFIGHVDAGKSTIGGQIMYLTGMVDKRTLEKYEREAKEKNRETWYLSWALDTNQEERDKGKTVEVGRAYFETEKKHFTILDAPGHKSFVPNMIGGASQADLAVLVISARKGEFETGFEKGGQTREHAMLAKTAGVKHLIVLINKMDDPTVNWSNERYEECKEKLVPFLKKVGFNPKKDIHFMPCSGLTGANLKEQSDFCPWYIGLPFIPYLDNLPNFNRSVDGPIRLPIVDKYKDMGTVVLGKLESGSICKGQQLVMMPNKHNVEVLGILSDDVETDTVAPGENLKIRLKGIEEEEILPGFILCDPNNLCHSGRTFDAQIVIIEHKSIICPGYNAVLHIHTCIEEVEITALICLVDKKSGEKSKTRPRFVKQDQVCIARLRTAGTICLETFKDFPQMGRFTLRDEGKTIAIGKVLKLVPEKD
# Sequence of Cellular tumor antigen p53 (Homo sapiens) (P04637 whole entry, looked up): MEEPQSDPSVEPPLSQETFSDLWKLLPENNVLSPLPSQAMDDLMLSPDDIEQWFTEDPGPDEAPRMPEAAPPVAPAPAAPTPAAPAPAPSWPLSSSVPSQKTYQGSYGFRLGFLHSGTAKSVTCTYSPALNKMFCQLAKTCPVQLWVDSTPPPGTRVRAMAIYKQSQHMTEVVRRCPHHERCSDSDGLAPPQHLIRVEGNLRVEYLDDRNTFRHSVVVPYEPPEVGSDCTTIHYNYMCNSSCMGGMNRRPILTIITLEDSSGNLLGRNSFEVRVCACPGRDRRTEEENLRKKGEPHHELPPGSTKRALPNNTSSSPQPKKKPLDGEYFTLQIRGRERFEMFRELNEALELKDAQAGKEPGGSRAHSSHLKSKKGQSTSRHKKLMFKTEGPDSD
# Sequence of Protein cereblon/Eukaryotic peptide chain release factor GTP-binding subunit ERF3A/DNA damage-binding protein 1/Cullin-4A (Homo sapiens) (P15170 whole entry, looked up): as the sequence (P15170 whole entry) above
# Sequence of Protein cereblon/Eukaryotic peptide chain release factor GTP-binding subunit ERF3A/DNA damage-binding protein 1/Cullin-4A (Homo sapiens) (Q13619 whole entry, looked up): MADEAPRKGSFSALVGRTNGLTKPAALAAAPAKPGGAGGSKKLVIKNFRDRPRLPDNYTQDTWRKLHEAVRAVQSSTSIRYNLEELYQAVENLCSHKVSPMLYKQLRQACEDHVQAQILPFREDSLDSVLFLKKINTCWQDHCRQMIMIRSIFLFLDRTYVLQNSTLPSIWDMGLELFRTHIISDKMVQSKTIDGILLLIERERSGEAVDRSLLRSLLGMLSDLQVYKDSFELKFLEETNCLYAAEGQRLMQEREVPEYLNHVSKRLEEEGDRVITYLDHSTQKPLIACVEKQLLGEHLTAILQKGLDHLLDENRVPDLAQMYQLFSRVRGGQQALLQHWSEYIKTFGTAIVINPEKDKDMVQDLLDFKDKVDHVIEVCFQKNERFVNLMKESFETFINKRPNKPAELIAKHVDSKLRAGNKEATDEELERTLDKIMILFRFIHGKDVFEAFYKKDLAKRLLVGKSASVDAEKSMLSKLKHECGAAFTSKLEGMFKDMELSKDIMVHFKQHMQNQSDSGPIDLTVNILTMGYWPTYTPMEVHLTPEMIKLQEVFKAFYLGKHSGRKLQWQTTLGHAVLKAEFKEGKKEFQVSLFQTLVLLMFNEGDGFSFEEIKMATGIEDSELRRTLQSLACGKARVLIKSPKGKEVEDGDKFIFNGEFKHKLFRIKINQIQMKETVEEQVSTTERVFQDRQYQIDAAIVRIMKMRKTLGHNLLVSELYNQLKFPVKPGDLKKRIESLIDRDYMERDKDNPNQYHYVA
# Sequence of Protein cereblon/Eukaryotic peptide chain release factor GTP-binding subunit ERF3A/DNA damage-binding protein 1/Cullin-4A (Homo sapiens) (Q16531 whole entry, looked up): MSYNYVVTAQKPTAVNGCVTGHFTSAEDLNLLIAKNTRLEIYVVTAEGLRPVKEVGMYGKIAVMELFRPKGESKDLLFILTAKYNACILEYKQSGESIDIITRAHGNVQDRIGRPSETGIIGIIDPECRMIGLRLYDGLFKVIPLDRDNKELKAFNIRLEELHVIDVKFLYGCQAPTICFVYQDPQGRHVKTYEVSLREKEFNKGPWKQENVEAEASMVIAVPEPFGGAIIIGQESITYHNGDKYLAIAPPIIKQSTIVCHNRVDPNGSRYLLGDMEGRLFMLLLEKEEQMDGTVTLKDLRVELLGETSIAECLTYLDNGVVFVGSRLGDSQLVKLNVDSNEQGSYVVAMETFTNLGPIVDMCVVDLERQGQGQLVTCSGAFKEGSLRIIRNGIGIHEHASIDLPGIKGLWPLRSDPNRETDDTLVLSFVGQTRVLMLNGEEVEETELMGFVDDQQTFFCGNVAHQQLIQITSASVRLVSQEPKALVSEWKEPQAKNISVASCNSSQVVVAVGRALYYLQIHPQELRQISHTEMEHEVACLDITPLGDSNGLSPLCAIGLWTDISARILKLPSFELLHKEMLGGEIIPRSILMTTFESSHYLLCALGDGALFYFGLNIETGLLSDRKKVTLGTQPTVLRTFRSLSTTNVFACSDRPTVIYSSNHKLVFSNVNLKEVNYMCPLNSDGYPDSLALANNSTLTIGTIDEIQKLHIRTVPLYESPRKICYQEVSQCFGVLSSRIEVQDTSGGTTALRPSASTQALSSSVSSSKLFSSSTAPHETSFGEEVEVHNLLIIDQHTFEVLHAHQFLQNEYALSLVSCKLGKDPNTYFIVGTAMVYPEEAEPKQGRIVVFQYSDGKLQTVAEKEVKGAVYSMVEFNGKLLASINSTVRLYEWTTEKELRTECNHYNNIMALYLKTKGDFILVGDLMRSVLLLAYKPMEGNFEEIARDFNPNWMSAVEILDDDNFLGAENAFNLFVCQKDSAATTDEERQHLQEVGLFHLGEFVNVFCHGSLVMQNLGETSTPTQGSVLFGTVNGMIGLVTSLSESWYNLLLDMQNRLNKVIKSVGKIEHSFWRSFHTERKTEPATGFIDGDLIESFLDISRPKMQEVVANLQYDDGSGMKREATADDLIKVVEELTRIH
# Sequence of Protein cereblon/Eukaryotic peptide chain release factor GTP-binding subunit ERF3A/DNA damage-binding protein 1/Cullin-4A (Homo sapiens) (Q96SW2 whole entry, looked up): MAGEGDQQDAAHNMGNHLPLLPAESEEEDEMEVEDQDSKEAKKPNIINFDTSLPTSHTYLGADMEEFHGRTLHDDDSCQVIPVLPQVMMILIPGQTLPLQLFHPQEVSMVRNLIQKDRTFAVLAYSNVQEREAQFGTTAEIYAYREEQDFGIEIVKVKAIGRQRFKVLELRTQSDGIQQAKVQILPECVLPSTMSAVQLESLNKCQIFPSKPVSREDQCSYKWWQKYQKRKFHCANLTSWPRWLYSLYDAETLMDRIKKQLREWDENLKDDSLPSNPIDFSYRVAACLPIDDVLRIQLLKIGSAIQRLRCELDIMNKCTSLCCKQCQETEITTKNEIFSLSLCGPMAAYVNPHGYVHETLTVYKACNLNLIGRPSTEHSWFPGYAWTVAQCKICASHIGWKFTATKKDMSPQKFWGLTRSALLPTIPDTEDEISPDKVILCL
# Sequence of GSPT1/E3 ubiquitin-protein ligase Mdm2 (Homo sapiens) (P15170 whole entry, looked up): as the sequence (P15170 whole entry) above
# Sequence of GSPT1/E3 ubiquitin-protein ligase Mdm2 (Homo sapiens) (Q00987 whole entry, looked up): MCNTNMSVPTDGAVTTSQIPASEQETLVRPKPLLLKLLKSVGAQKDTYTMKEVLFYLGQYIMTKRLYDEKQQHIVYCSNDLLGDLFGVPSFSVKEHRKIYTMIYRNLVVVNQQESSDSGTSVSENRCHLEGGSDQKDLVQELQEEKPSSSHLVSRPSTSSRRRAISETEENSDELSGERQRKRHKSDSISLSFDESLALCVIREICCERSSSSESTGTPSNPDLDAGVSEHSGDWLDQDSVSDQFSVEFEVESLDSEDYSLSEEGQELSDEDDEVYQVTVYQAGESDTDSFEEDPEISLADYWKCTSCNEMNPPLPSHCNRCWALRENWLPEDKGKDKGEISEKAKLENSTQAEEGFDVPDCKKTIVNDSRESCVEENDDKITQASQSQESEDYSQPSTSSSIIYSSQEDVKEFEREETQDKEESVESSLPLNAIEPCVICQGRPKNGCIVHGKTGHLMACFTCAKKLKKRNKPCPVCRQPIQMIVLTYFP
# Sequence of E3 ubiquitin-protein ligase Mdm2 (Q00987 whole entry, looked up): as above
compound,measurement,setting,value
O=C1CCC(N2Cc3c(CCCCCNC(=O)[C@@H]4NC5(CCCCC5)[C@@]5(C(=O)Nc6cc(Cl)ccc65)[C@H]4c4cccc(Cl)c4F)cccc3C2=O)C(=O)N1 (some centres not stated),IC50,[1],3.4 nM
same,IC50,MDA-MB-231 [2],39.4 nM
same,Activity,[3],inactive
same,IC50,MDA-MB-231 [4],19.3 nM
same,Activity,[5],inactive
same,Activity,[6],inactive
same,Activity,[7],Dose-dependent effect
same,Activity,[8],inactive
same,IC50,MDA-MB-231 [9],> 3000 nM
same,Activity,[10],inactive
same,Activity,[11],inactive
same,IC50,MDA-MB-468,> 1000 nM
